# Screens deposited in PubChem BioAssay by several laboratories.
# Sampled rows, rich in hits. Any-hit rate of the full collection: about 1.6%.
# Neddylation inh: inhibitors of human cullin neddylation | P61081+Q13564 | TR-FRET cullin neddylation, biochemical | calls only at 25 µM | 360,000 tested, 0.58% active | AID 651699; in the data active = inhibition above about 36%
# proKLK7 act: activators of human kallikrein-7 zymogen. P49862. purified proKLK7, EDANS-DABCYL substrate fluorescence; 100% is mature enzyme control, 0% vehicle. activation, % at 7 µM. 370,000 tested, 0.9% active;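 active = activation above the mean of all tested compounds plus 3 SD, computed per campaign excluding outliers beyond control limits, cut at about 13% in these data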
# Target sequence (P49862 whole entry, looked up): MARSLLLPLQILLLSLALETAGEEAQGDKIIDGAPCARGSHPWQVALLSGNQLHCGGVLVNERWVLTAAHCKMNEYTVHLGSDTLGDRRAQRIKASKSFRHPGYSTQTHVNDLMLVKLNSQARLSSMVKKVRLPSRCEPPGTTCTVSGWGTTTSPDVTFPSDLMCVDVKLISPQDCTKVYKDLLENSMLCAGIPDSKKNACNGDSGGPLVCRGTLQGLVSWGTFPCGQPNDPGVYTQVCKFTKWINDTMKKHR
# procasp7 counter: activates human procaspase-7, counter-screen for procaspase-3 activators | P55210 | recombinant procaspase-7, Ac-DEVD-pNA absorbance 405 nm; D23A/D198A/D206A triple mutant, cannot self-cleave; scale: DMSO 0, 5 µM enzyme 100 | activation, % at 8.5 µM | 330,000 tested, 0.093% active;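 active = percent activation above the screen-wide mean plus 3 SD, cut at about 25% in these data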
#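 Replicates: singlicate. Assay system: Procaspase-7 triple mutant (PC-7 D3A). Signal: 405 nm absorbance of p-nitroaniline. Times: 1 h preincubation, 2 h reaction. Buffer or medium: Zinc-free HEPES pH 7.4 with 300 mM NaCl, 0.01% Triton X-100. Also added: DEVD-pNA substrate. Benchmarks: DMSO wells as 0%, DMSO with 5 µM added PC-7 as 100%.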
# procasp3 activ: activators of human procaspase-3; P42574; recombinant procaspase-3 D3A, Ac-DEVD-pNA absorbance 405 nm; activation, % at 8.5 µM; 330,000 tested, 0.11% active; AID 463141;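 active = activation above the mean of all tested compounds plus 3 SD, cut at about 21% in these data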;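 note: 0% = DMSO alone and 100% = DMSO wells spiked with extra 5 µM PC-3 D3A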
# Target sequence (P42574 whole entry D9A/D28A/D175A): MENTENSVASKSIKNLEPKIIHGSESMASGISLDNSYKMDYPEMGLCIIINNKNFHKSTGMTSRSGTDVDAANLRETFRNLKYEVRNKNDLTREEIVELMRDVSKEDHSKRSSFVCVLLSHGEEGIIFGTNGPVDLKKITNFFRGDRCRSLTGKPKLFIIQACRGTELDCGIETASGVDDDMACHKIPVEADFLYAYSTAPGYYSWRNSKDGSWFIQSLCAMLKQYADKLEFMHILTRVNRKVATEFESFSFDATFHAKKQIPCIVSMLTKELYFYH
#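 Compound: 8.5 µM single point, 0.8% DMSO / Material: Autoprocessing-dead procaspase-3 D3A mutant enzyme / Timing: 1 h preincubation plus 2 h reaction at 25 °C / Medium: Zinc-free HEPES/NaCl buffer with 0.01% Triton X-100 at pH 7.4 / Technique: 405 nm absorbance of p-nitroaniline, reads at 0 and 120 min / Repeats: one well per compound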
# KLK7 act conf: proKLK7 activation, confirmation | 3,200 tested, 68% active | purified proKLK7, EDANS-DABCYL substrate fluorescence; scaled: vehicle 0, mature enzyme 100 | activation, % at 7 µM | shares compounds with proKLK7 act;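 active = activation, as change over the incubation, above the mean of all tested compounds plus 3 SD, cut at about 13% in these data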
# EDANS-DABCYL int: optically interferes with EDANS-DABCYL signal, flagging KLK7 hits. shares compounds with proKLK7 act. EDANS-DABCYL substrate fluorescence interference, no enzyme, 4 h; solvent 0%, active enzyme control 100%. activation, % at 7 µM. 3,200 tested, 80% active. AID 686952;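 active = activation above the all-compound mean plus 3 SD, ignoring values outside control-based bounds, cut at about 4.8% in these data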;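 note: value is the 4 h activation minus the activation read at time zero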
# K7 EDANS ctr: EDANS fluorescence interference in dose response, no enzyme; EC50, µM; EDANS-DABCYL peptide fluorescence interference; AID 720493; shares compounds with proKLK7 act; 250 tested, 20% active;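 active = compounds that raise the fluorescence signal in this interference counterscreen, with EC50 at or below 10 µM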;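 note: intact quenched peptide substrate alone read at 355 nm excitation and 520 nm emission; signal is fluorescence gain from T0 to T4 after four hours at room temperature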
# * = called active by the depositor; i = inactive; x = no result shown.
SMILES,Neddylation inh,proKLK7 act,procasp7 counter,procasp3 activ,KLK7 act conf,EDANS-DABCYL int,others
CC(Oc1ccc2ccc(=O)oc2c1)C(=O)NCC1CCC(C(=O)O)CC1 (stereo not given),i,1.4,8.1,8.3,x,x,
COc1cc(/C=C/C(=O)O)cc(OC)c1O,i,20.8*,-14.7,-9.4,70.0*,79.2*,
CN(Cc1c(O)ccc2c1oc(=O)c1ccccc12)C1CCCCC1,i,-2.5,-15.3,-8.4,x,x,
COc1ccc2oc(=O)c(C(=O)N3CCN(C(=O)c4ccco4)CC3)cc2c1,x,26.2*,6.0,-1.8,27.3*,29.5*,
COc1ccc(CN2CCCC(C(=O)c3cccc(OC(C)C)c3)C2)cc1Cn1cccn1 (stereo not given),i,0.0,12.8,-1.6,x,x,
N#Cc1cnn2c(-c3ccccc3)ccnc12,x,44.7*,6.8,4.0,58.5*,66.4*,
CC(C1=CCCCC1)c1cnn(C)c1 (stereo not given),x,-0.2,x,x,x,x,
CCCOc1ccc2cc(-c3ccccn3)c(=O)oc2c1,x,25.4*,3.0,-3.4,55.3*,67.3*,
CN(C)c1ccc2c(=O)cc[nH]c2c1,x,79.6*,x,x,72.4*,73.5*,
Cc1nn(-c2ccc(F)cc2)c(Cl)c1C(=O)NCC1CCCO1 (stereo not given),i,-0.6,3.8,6.7,x,x,
COc1ccccc1-c1c(-c2ccc(OCC(=O)NN)cc2O)n[nH]c1C(F)(F)F,i,-0.6,7.3,2.1,x,x,
COc1cccc(CNC(=O)[C@H]2CCCN2C(=O)[C@H]2CCCN2C(=O)c2cccc(OC)c2)c1,x,0.5,x,x,x,x,
O=C1CCC/C=C/C[C@H](CC(=O)N(CCO)Cc2ccccc2)C(=O)N[C@@H](Cc2ccccc2)CO1,i,0.1,-8.1,9.0,x,x,
O=C1Nc2ccc(S(=O)(=O)NCc3ccco3)c3cccc1c23,x,27.8*,-15.8,-5.4,39.7*,36.8*,
CNC(=O)c1cc(Nc2nnc(-c3ccc(C)c(S(N)(=O)=O)c3)c3ccccc23)ccc1OC,i,211.6*,-8.3,-3.2,223.0*,136.2*,
Cc1c(C)c2c(OCC(=O)Nc3ccc(CCO)cc3)cc3c(c2oc1=O)CCC(C)(C)O3,i,-58.6,-0.5,-2.4,x,x,
Cc1ccc(S(=O)(=O)NN2C(=O)c3ccccc3NC2c2ccccc2)cc1 (stereo not given),x,17.2*,-3.9,0.9,3.9,4.9*,
Cc1nc(SCC(=O)CC(=O)OC(C)C)c(C#N)c(C)c1C,i,39.9*,-5.0,-7.6,62.9*,57.0*,
COc1c(C)oc2cc(O)ccc2c1=O,x,-6.3,1.4,-3.6,x,x,
Cc1c(O)ccc2c(CN3CCN(Cc4ccccc4)CC3)cc(=O)oc12,x,46.0*,18.5,15.2,78.2*,74.6*,
COC(=O)Cc1c(C)c2ccc(OC(=O)c3ccco3)cc2oc1=O,i,439.0*,2.7,-21.7,735.6*,740.9*,
CCCC1C2CN(C(C)C)CC=C2C(C#N)=C(N)C1(C#N)C#N (stereo not given),x,23.5*,0.7,-2.9,11.5,13.9*,
Cc1cc(=O)oc2cc(OCC(=O)NCc3ccccn3)ccc12,i,0.0,-5.9,-8.1,x,x,
COCCN(CCOC)Cc1cc(=O)oc2cc3c(cc12)CCC3,i,-1.5,18.8,5.9,x,x,
CC(=O)N1CCC2(CC1)C/C(=N\NC(=S)Nc1ccccc1C)c1cc(O)ccc1O2,x,-7.3,-8.6,-0.4,x,x,
SMILES,Neddylation inh,proKLK7 act,procasp7 counter,procasp3 activ,KLK7 act conf,EDANS-DABCYL int,others
Cc1cc(C)c2c(N)c3cccc(C)c3nc2n1,x,15.0*,-1.1,-5.6,46.4*,41.5*,
CN(C(=O)c1cccnc1)c1nnc(-c2cnccn2)s1,i,42.4*,6.7,-0.9,32.7*,34.4*,
CCN(CC)C(=O)[C@H]1C[C@H](CC(=O)NCCCn2ccnc2)C(=O)N2CCc3c([nH]c4cc(-c5ccco5)ccc34)[C@]12C,x,94.5*,0.0,-2.7,68.7*,73.8*,
O=C(NCc1ccncc1)[C@@H]1CCCN1C(=O)[C@H]1CCCN1C(=O)c1c(F)cccc1F,i,-0.9,x,x,x,x,
COc1ccc(/C=C/C(=O)OCC(=O)NCc2ccccc2)cc1OC,i,1.2,-1.2,4.1,x,x,
COc1ccc(C2Nc3ccccc3C(=O)N2NS(=O)(=O)c2ccc(C)cc2)cc1OC (stereo not given),x,31.2*,-8.8,3.5,7.7,7.1*,
Nc1nc2ccc(Cl)cc2cc1C(=O)NC1CC1,x,16.2*,x,x,12.4,8.8*,
COCCCn1c(=N)c(C(=O)NCC2CCCO2)cc2c(=O)n3ccccc3nc21 (stereo not given),x,33.3*,-10.4,-7.7,10.5,15.2*,
COc1cccc2c(=O)cn[nH]c12,x,84.4*,12.6,-8.8,65.9*,64.1*,
COc1ccc(-c2nnc(SCc3c(F)cccc3F)n2N)cc1,x,-0.2,x,x,x,x,
COc1ccc(-c2c(C)oc3c(CN4CCN(C)CC4)c(O)ccc3c2=O)cc1,x,58.9*,0.0,5.3,40.2*,49.6*,
CCN(CC)c1ccc2c(Cl)cc(=O)oc2c1,x,3.1,-13.7,-20.5,x,x,
NC(=O)NN=C1CCC(O)CC1CC(=O)O (stereo not given),x,-2.3,x,x,x,x,
CN1CC=C2C(C#N)=C(N)C(C#N)(C#N)[C@H](c3cccc(Cl)c3)C2C1 (stereo not given in full),x,12.8*,2.9,-0.8,34.2*,35.3*,
Cc1cc(C)c(C#N)c(SCC(=O)CC(=O)OC(C)C)n1,i,45.0*,-6.5,-9.4,71.9*,68.9*,
Cc1ccc(C(=O)COC(=O)CSc2cccc3cccnc23)c(C)c1,i,14.9*,6.1,-9.3,11.9,12.4*,
CC(C)OC(=O)c1c(NC(=O)c2ccco2)sc2c1CCCCC2,x,0.4,-5.2,-1.4,x,x,
CCCN1CCC(NC23CC4CC(CC(C4)C2)C3)CC1,x,x,12.4,11.0,x,x,
CCOC(=O)[C@@]12CCC3=C1N(CCC3)C(=O)[C@H](CC(=O)NCCCN1CCCC1=O)C2,x,0.2,x,x,x,x,
Nc1nc2ncccc2cc1C(=O)NCCc1cccs1,x,23.6*,x,x,21.6*,27.6*,
COc1ccc2oc(=O)c(C(=O)N3CCN(C(=O)c4ccccc4)CC3)cc2c1,x,20.8*,11.4,5.1,24.9*,15.8*,K7 EDANS ctr=>69.5
Cc1ccc(S(=O)(=O)NN2C(=O)c3ccccc3NC2(C)C)cc1,x,49.4*,2.4,8.3,49.6*,42.6*,
